Results from ChEMBL document CHEMBL4196170, “Cytotoxic p-Terphenyls from the Endolichenic Fungus Floricola striata” (J Nat Prod, 2018).
Counter-ions that a name gives are not always drawn. Calls of active or inactive are those of the source. No cut-off for these calls is given here.

Experiments:
MCF7 [1] = assay: Cytotoxicity against human MCF7 cells after 48 hrs by MTT assay; assay type: functional, cell-based; conditions: MCF7, 48 h
In short: (§1)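 Cells seeded at 5000−10 000 per well, preincubated 12 h at 37 °C, 5% CO2, then exposed to a range of concentrations for 48 h. MTT added, absorbance read at 570 nm after 4 h; percent growth inhibition used to derive IC50. Adriamycin as positive control.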

A2780 = assay: Cytotoxicity against human A2780 cells after 48 hrs by MTT assay; assay type: functional, cell-based; conditions: A2780, 48 h; in short: as §1
A549 = assay: Cytotoxicity against human A549 cells after 48 hrs by MTT assay; assay type: functional, cell-based; conditions: A549, 48 h; in short: as §1
Homo sapiens [2] = organism: Homo sapiens; assay: Inhibition of P-gp in human MCF7/ADR cells assessed as increase in intracellular Rh123 accumulation by measuring increase in fluorescence intensity after 24 hrs by fluorescence microscopic analysis; assay type: cell-based
In short: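 Rh123 (5 μM)-exposed MCF-7/ADR cells, untreated or treated with modulator (10 μM) or verapamil (10 μg/mL), photographed by fluorescence microscopy after 24 h.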

Homo sapiens [3] = organism: Homo sapiens; conditions: 10 ug/ml
Homo sapiens [4] = organism: Homo sapiens; assay: Inhibition of P-gp in human MCF7/ADR cells assessed as increase in intracellular Rh123 accumulation after 1 hr by flow cytometry; assay type: cell-based
In short: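 Exponentially growing MCF-7/ADR cells (3 × 10^5/mL) loaded with Rh123 (5 μM) with or without modulator (5, 10, 20 μM) or verapamil (10 μg/mL), 1 h at 37 °C. Rh123 accumulation (%) by flow cytometry, excitation 488 nm, emission through 530 nm filter; untreated cells as negative control. Mean ± SD of three independent experiments.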

MCF7 [5] = assay: Increase in adriamycin accumulation in human MCF7 cells at 10 ug/ml after 1 hr by flow cytometry; assay type: functional, cell-based
In short: (§2)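 4 × 10^5 MCF-7 or MCF-7/ADR cells incubated 1 h at 37 °C with 10.0 μM adriamycin alone or with modulator (5, 10, 20 μM) or verapamil (10 μg/mL); washed twice in ice-cold PBS. Adriamycin accumulation (%) by flow cytometry relative to untreated cells. Mean ± SD, three independent experiments.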

NCI/ADR-RES = assay: Cytotoxicity against human MCF7/ADR cells after 48 hrs by MTT assay; assay type: functional, cell-based
In short: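 MTT format as for parental lines: 48 h exposure to various concentrations in ADM-selected P-gp-overexpressing MCF-7/ADR cells, absorbance at 570 nm after 4 h MTT, IC50 from percent growth inhibition.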

MCF7 [6] = assay: Increase in adriamycin accumulation in human MCF7 cells at 20 uM after 1 hr by flow cytometry; assay type: functional, cell-based; in short: as §2
Homo sapiens [7] = organism: Homo sapiens; assay: Inhibition of P-gp in human MCF7/ADR cells assessed as increase in intracellular accumulation of adriamycin by measuring increase in fluorescence intensity at 10 uM after 24 hrs by fluorescence microscopic analysis; assay type: cell-based
In short: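 MCF-7/ADR cells imaged by fluorescence microscopy for adriamycin fluorescence after 24 h incubation with or without modulator (10 μM) or verapamil (10 μg/mL); untreated cells as negative control.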

Homo sapiens [8] = organism: Homo sapiens; assay: Inhibition of P-gp in human MCF7/ADR cells assessed as potentiation of adriamycin-induced cytotoxicity by measuring fold reduction in adriamycin IC50 at 5 uM after 48 hrs by MTT assay relative to adriamycin alone; assay type: cell-based
In short: (§3)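 MCF-7/ADR (ADM-selected, P-gp-overexpressing) and MCF-7 cells given graded adriamycin with or without modulator (5 or 10 μM) or verapamil 10 μg/mL for 48 h; MTT read at 570 nm. Reversal fold from adriamycin IC50 alone versus IC50 in combination.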

Homo sapiens [9] = organism: Homo sapiens; assay: Inhibition of P-gp in human MCF7/ADR cells assessed as potentiation of adriamycin-induced cytotoxicity by measuring fold reduction in adriamycin IC50 at 10 uM after 48 hrs by MTT assay relative to adriamycin alone; assay type: cell-based; in short: as §3
Homo sapiens [10] = organism: Homo sapiens; assay: Inhibition of P-gp in human MCF7/ADR cells assessed as increase in intracellular accumulation of adriamycin after 1 hr by flow cytometry; assay type: cell-based; in short: as §2

`COc1ccc(-c2c(O)cc(-c3ccccc3)c(OC)c2OC)cc1` was tested, and the IC50 (MCF7 [1]) was > 40 µM, the IC50 (A2780) was > 40 µM and the IC50 (A549) was > 40 µM.
With `COc1cccc2c1C(=O)c1c(O)c3c(c(O)c1C2=O)C[C@@](O)(C(=O)CO)C[C@@H]3O[C@H]1C[C@H](N)[C@H](O)[C@H](C)O1` [DOXORUBICIN HYDROCHLORIDE] the IC50 (A2780) was 0.5 µM and the IC50 (A549) was 1.3 µM.
`COc1cc(-c2ccc(O)cc2)c(O)c2oc3ccc(O)cc3c12` was tested, and the IC50 (MCF7 [1]) was 17.9 µM, the IC50 (A2780) was 21.4 µM and the IC50 (A549) was > 40 µM.
With `COc1cc(-c2ccc(O)cc2)c(O)c2oc3ccccc3c12` the IC50 (MCF7 [1]) was 17.5 µM, the IC50 (A2780) was 40.1 µM and the IC50 (A549) was > 40 µM.
In the case of `COc1ccc(-c2c(OC)cc(-c3ccccc3)c(OC)c2OC)cc1`, the IC50 (MCF7 [1]) is reported as > 40 µM, the IC50 (A2780) is reported as > 40 µM and the IC50 (A549) is reported as > 40 µM.
`COc1ccc(CCN(C)CCCC(C#N)(c2ccc(OC)c(OC)c2)C(C)C)cc1OC` (configuration not stated) was tested, and the inhibition (Homo sapiens [2]) was “Dose-dependent effect”, the inhibition (Homo sapiens [3]) was “Active” and the inhibition (Homo sapiens [4]) was “Dose-dependent effect”. For the same molecule, the Activity (MCF7 [5]) was “inactive”.
In the case of `COc1ccc(-c2cc(OC)c(-c3ccccc3)c(OC)c2O)cc1`, the IC50 (MCF7 [1]) is reported as 38.5 µM, the IC50 (A2780) is reported as > 40 µM and the IC50 (A549) is reported as 12.5 µM.
`COc1cc(-c2ccccc2)c(O)c2oc3ccc(O)cc3c12` was tested, and the IC50 (MCF7 [1]) was 13.4 µM, the IC50 (A2780) was 25.1 µM and the IC50 (A549) was > 40 µM.
With `COC1=C(c2ccccc2O)C(=O)C=C(c2ccc(O)cc2)C1=O` the IC50 (MCF7 [1]) was 16.7 µM, the IC50 (A2780) was 8.6 µM and the IC50 (A549) was > 40 µM.
With `O=C1C[C@@](O)(c2ccccc2)[C@H](O)c2oc3ccc(O)cc3c21` the IC50 (MCF7 [1]) was > 40 µM, the IC50 (A2780) was > 40 µM and the IC50 (A549) was > 40 µM.
`COc1cc(-c2ccc(O)cc2)c(O)c2oc3cc(O)ccc3c12` was tested, and the IC50 (MCF7 [1]) was 11.7 µM, the IC50 (A2780) was 14.9 µM and the IC50 (A549) was 27.8 µM.
In the case of `COc1ccc(-c2cc(OC)c(-c3ccccc3O)c(OC)c2OC)cc1`, the IC50 (MCF7 [1]) is reported as > 40 µM, the IC50 (A2780) is reported as > 40 µM and the IC50 (A549) is reported as > 40 µM.
In the case of `COC1=C(c2ccc(OC)cc2)C(=O)C=C(c2ccccc2)C1=O`, the IC50 (MCF7 [1]) is reported as 19.9 µM, the IC50 (NCI/ADR-RES) is reported as 23.5 µM and the inhibition (Homo sapiens [2]) is reported as “Dose-dependent effect”. For the same molecule, the inhibition (Homo sapiens [4]) was “Dose-dependent effect”, the Activity (MCF7 [6]) was “inactive” and the inhibition (Homo sapiens [7]) was “Active”. For the same molecule, the IC50 (A2780) was 3.4 µM, the fold change (FC) (Homo sapiens [8]) was 1.3 and the fold change (FC) (Homo sapiens [9]) was 39.1. For the same molecule, the IC50 (A549) was 40.1 µM and the inhibition (Homo sapiens [10]) was “Dose-dependent effect”.
